Laboratory results: ChEMBL document CHEMBL1153548 (Antimicrob Agents Chemother, 2007)
≈ marks a conversion by molar mass, not a printed value.

Columns and labels:
[1] = Efflux clearance from middle ear fluid to plasma in Chinchilla lanigera assessed as unbound Km at 40000 ug/kg, iv followed by local dose of 19 ug/kg into intra-middle ear by compartmental microdialysis; assay type: ADME, organism-based
[2] = Efflux clearance from middle ear fluid to plasma in Streptococcus pneumoniae WT3-infected Chinchilla lanigera assessed as unbound Km at 40000 ug/kg, iv followed by local dose of 19 ug/kg into intra-middle ear by compartmental microdialysis; assay type: ADME, organism-based
[3] = tested on: Streptococcus pneumoniae; test: Antimicrobial activity against amoxicillin-resistant Streptococcus pneumoniae; assay type: functional
[4] = tested on: Streptococcus pneumoniae; test: Antimicrobial activity against Streptococcus pneumoniae WT3 infected in bolus iv dosed Chinchilla lanigera assessed as log reduction in bacterial count within 10 hrs of additional local drug administration into intra-middle ear; assay type: functional
Method in brief: (§1)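 Awake chinchillas with 50 CFU S. pneumoniae WT3 in 100 µl PBS inoculated into both middle ear bullae. […] MEF (30-100 µl) was drawn at 1 h predose and at 1, 2, 5, 8 and 10 h. It was serially diluted and plated on 5% sheep blood agar at 37°C under 10% CO2, with counts read at 24 and 48 h. Detection threshold was 25 CFU/ml.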

[5] = Cmax in Chinchilla lanigera at 15 mg/kg, iv followed by local dose of 13 to 235 ug/kg into intra-middle ear; assay type: ADME, organism-based; set-up: dose 15 mg/kg, route intravenous; conditions: in vivo
Method in brief: (§2)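 Conscious, freely moving chinchillas were cannulated in the femoral artery and jugular vein. […] Arterial plasma was taken predose, at time zero and at 10-12 points up to 180 min, then stored at –60°C. Unbound drug was measured by ultrafiltration (1,500 x g, 15 min, 37°C) followed by C18 solid-phase extraction and HPLC.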

[6] = Terminal half life in Chinchilla lanigera at 15 mg/kg, iv; assay type: ADME, organism-based; set-up: dose 15 mg/kg, route intravenous; conditions: in vivo, read-out: beta t1/2 (converted); method in brief: as §2
[7] = Cmax in Chinchilla lanigera at 40 mg/kg, iv followed by local dose of 13 to 235 ug/kg into intra-middle ear; assay type: ADME, organism-based; set-up: dose 40 mg/kg, route intravenous; conditions: in vivo; method in brief: as §2
[8] = Efflux clearance from middle ear fluid to plasma in Chinchilla lanigera assessed as unbound Km at 40000 ug/kg, iv followed by local dose of […] into intra-middle ear by compartmental microdialysis; assay type: ADME, organism-based
[9] = Efflux clearance from middle ear fluid to plasma in Chinchilla lanigera assessed as unbound Km at 40000 ug/kg, iv followed by local dose of 66 ug/kg into intra-middle ear by compartmental microdialysis; assay type: ADME, organism-based
[10] = Terminal half life in Chinchilla lanigera at 40 mg/kg, iv; assay type: ADME, organism-based; set-up: dose 40 mg/kg, route intravenous; conditions: in vivo, read-out: beta t1/2 (converted); method in brief: as §2
[11] = Efflux clearance from middle ear fluid to plasma in Chinchilla lanigera assessed as unbound Km at 15000 ug/kg, iv followed by local dose of 164 ug/kg into intra-middle ear by compartmental microdialysis; assay type: ADME, organism-based
[12] = Efflux clearance from middle ear fluid to plasma in Chinchilla lanigera assessed as unbound Km at 40000 ug/kg, iv followed by local dose of 13 ug/kg into intra-middle ear by compartmental microdialysis; assay type: ADME, organism-based
[13] = tested on: Streptococcus pneumoniae; test: Antimicrobial activity against amoxicillin-intermediate resistant Streptococcus pneumoniae; assay type: functional
[14] = tested on: Streptococcus pneumoniae; test: Antimicrobial activity against Streptococcus pneumoniae WT3 infected in bolus iv dosed Chinchilla lanigera assessed as log reduction in bacterial count within 5 hrs of additional local drug administration into intra-middle ear; assay type: functional; method in brief: as §1
[15] = Efflux clearance from middle ear fluid to plasma in Streptococcus pneumoniae WT3-infected Chinchilla lanigera assessed as unbound Km at 40000 ug/kg, iv followed by local dose of 96 ug/kg into intra-middle ear by compartmental microdialysis; assay type: ADME, organism-based

SMILES: CC1(C)S[C@@H]2[C@H](NC(=O)[C@H](N)c3ccc(O)cc3)C(=O)N2[C@H]1C(=O)O [AMOXICILLIN]
- Km [1]: 34 µg/mL
- Km [2]: 35.9 µg/mL
- MIC [3]: 8 µg/mL (≈ 21.9 µM)
- Activity [4]: 2
- Cmax [5]: 111 µg/mL
- half-life [6]: 18 min
- Cmax [7]: 8.8 µg/mL
- Km [8]: 9.3 µg/mL
- Km [9]: 54.9 µg/mL
- half-life [10]: 18 min
- Km [11]: 17.8 µg/mL
- Km [12]: 4.5 µg/mL
- MIC [13]: 1 µg/mL (≈ 2.74 µM)
- Activity [14]: 5
- Km [15]: 48.6 µg/mL
